Compounds with a hit are over-represented: about 2.5% of the library has one in this group of screens.
SUMO1-SIM PPI = modulators of SUMO1 protein-protein interactions, primary screen, biochemical, uHTS; inhibition, % at 20 µM; 360,000 compounds, 0.33% hits; SUMO1 binding to a labelled peptide, TR-FRET, 1 h; Small ubiquitin-related modifier 1 (Homo sapiens), P63165; in the data active = inhibition above about 37%
NS3 helicase inh = inhibitors of HCV NS3 helicase, primary screen, biochemical, Cy5 molecular beacon fluorescence; NS3 helicase DNA unwinding; 290,000 compounds, 0.56% hits; inhibition, % at 10.9 µM; AID 1800, 2009; Hepatitis C virus NS3 helicase;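 active = inhibition above the mean of all tested compounds plus 3 SD, set per campaign, cut at about 35% in these data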;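 also: 0% = DMSO wells and 100% = thioflavine S control wells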
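Material: hepatitis C virus NS3 helicase domain fragment enzyme; measured by: Cy5 fluorescence, 0 and 60 min reads; control set: DMSO and thioflavine S; incubation: 60 min unwinding reaction at 25 °C after ATP addition; read-out basis: % inhibition from 60/0 min fluorescence ratio, DMSO 0%, thioflavine S 100%; repeats: singlicate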
UHRF1 binding = UHRF1 methylated DNA binding inhibitors, primary screen, counter-screen for MBD2 inhibitor project, biochemical, TR-FRET, human UHRF1, single concentration; UHRF1 binding to methylated oligo; 370,000 compounds, 0.75% hits; E3 ubiquitin-protein ligase UHRF1 (Homo sapiens), Q96T88; inhibition, % at 4.4 µM; in the data active = inhibition above about 21%;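 also: UHRF1 SRA domain binding a hemimethylated CpG hairpin DNA probe; 0% = median of test compound wells and 100% = reference inhibitor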
DNMT1 inh = human DNMT1 methyltransferase inhibitors, primary screen, biochemical, molecular beacon, fluorescence, HinP1I cleavage, uHTS. inhibition (reported as % activation of signal), % at 10 µM. DNA (cytosine-5)-methyltransferase 1 (Homo sapiens), P26358. 360,000 compounds, 0.83% hits. AID 588458, 2011; in the data active = inhibition above about 50%
Pemphigus Ab inh = inhibitors of pemphigus antibody binding to DSG3, primary screen, biochemical, bead-based, flow cytometry, scFv-GFP | Desmoglein-3 (Homo sapiens), P32926 | DSG3-coupled beads, scFv-anti-DSG3-GFP binding; hits give low values | binding (percent of control), % at 10 µM | 310,000 compounds, 0.48% hits | AID 588358, 2011;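 active = binding more than 3 SD below its plate's average and above zero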;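 also: hits lower antibody fragment binding to DSG3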
Target sequence (P32926 whole entry, looked up, the tested form may be a part): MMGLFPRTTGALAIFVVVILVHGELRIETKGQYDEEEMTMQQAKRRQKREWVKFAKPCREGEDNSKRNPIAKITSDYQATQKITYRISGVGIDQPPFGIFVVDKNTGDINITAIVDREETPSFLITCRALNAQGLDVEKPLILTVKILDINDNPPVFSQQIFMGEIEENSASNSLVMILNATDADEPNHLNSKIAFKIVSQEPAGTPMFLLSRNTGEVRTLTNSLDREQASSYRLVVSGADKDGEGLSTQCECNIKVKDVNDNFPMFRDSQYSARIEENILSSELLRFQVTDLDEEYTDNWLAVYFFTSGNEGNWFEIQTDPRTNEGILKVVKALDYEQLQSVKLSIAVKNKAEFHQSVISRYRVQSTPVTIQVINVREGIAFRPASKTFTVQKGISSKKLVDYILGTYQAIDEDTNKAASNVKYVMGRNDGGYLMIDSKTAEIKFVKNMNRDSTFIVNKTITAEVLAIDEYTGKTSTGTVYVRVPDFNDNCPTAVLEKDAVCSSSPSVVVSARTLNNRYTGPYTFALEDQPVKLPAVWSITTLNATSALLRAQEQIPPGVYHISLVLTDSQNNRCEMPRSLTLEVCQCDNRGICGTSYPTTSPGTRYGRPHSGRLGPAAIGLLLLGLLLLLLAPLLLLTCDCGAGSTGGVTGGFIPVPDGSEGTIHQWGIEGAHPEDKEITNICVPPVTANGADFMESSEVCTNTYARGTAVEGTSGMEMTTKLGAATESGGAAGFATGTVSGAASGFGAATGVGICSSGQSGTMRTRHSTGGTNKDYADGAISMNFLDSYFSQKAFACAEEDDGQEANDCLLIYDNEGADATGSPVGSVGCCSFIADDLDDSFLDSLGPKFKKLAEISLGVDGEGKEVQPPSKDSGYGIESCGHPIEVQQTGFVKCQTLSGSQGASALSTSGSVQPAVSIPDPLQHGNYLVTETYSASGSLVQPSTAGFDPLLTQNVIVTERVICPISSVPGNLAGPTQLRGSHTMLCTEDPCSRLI
MBD2 inh = inhibitors of MBD2 binding to methylated DNA, primary screen, biochemical, TR-FRET, DNA-binding domain, human; inhibition, % at 4.4 µM; 370,000 compounds, 0.31% hits; MBD2 binding to methylated oligonucleotide; Methyl-CpG-binding domain protein 2 (Homo sapiens), Q9UBB5; in the data active = inhibition above about 13%
* hit, by the source's call; / = no result shown; ! = repeats disagree.

SMILES	SUMO1-SIM PPI	NS3 helicase inh	UHRF1 binding	DNMT1 inh	Pemphigus Ab inh	MBD2 inh
CC(C)Cc1nnc(NC(=O)CCC(=O)NC2CCCc3ccccc32)s1 (stereo not drawn)	1	-8	-3	0	109	-8
Cc1nc(Nc2ccccc2)sc1C(=O)c1ccccc1	-26	-23	-1	6	80*	-3
Cc1cc(OCC(=O)Nc2cccnc2)c2c(C)c(C)c(=O)oc2c1	76*	4	4	5	/	-4
CCN(CC)CCCNc1nc(-c2ccccc2)nc2ccccc12	2	24	6	2	109	3
CN(NS(C)(=O)=O)c1ncc(C(F)(F)F)cc1Cl	0	1	6	2	92	-1
Cc1nc2ccc(NC(=O)c3ccc([N+](=O)[O-])cc3[N+](=O)[O-])cc2s1	-29	6	2	1	/	0
COc1ccccc1C(=O)NCC(=O)NC(C)CCc1ccccc1 (stereo not drawn)	-3	-4	5	1	100	-1
O=C1NC(=O)C(CC(=O)N(Cc2cccs2)C2(C(=O)NC3CCCC3)CCCCC2)N1 (stereo not drawn)	-1	2	23*	-1	112	5
CC(C)c1nnc(NC(=O)CN(C)S(=O)(=O)c2ccc3c(c2)OCCO3)s1	3	-4	1	-2	104	0
CC(=O)N1CCc2cc(S(=O)(=O)NCCC(=O)Nc3cccc(C)c3)ccc21	-1	3	22*	-2	93	6
COc1ccc(OC)c(NC(=O)COC(=O)c2c3c(nc4ccccc24)CCCC3)c1	4	-9	3	-13	102	-2
O=CN/C=C/c1cc(O)ccc1O	28	16	16	0	78*	1
Cc1cc(NC(=O)CSc2nnc(-c3c[nH]c4ccccc34)n2-c2ccc(F)cc2)no1	-3	-11	1	12	14*	-5
C[C@@H]1CN([C@@H](C)CO)S(=O)(=O)c2ccc(Br)cc2O[C@H]1CN(C)C(=O)C1CCC1	2	/	0	4	/	0
COc1ccc(C(C#N)=Cc2ccccc2OC)cc1	-10	/	4	-4	104	4
Cc1ccc(OCC(=O)N2c3ccccc3NC(=O)C2(C)C)c([N+](=O)[O-])n1	7	8	1	0	102	-3
Cc1ccc(OCC(=O)Nc2ccc(S(=O)(=O)N3CCN(C)CC3)cc2)cc1	4	-13	46*	2	92	3
Cc1c(C(=O)Nc2ccc(Cl)cc2)c2ccccn2c1CCc1ccncc1	7	10	24*	-10	101	0
O=C(Nc1ccc(Nc2ccccc2)cc1)c1ccc(Br)cc1	1	14	-2	3	95*	4
c1ccc2ncccc2c1	-3	/	/	-1	77*	/
COc1ccc(NC2CCCN(C(=O)c3ccc(CSC)o3)C2)cc1OC (stereo not drawn)	1	12	-2	2	/	6
COc1cc(NC(=O)C2CCN(S(=O)(=O)c3cnc[nH]3)CC2)cc(OC)c1OC	0	7	-1	-1	98	-6
Cc1cc(O)c(-c2cc(C(=O)NCc3ccc4c(c3)OCO4)[nH]n2)cc1C	0	-1	-1	33	82*	-2
Nc1c(C(=O)Nc2cccc(F)c2)nnn1-c1cccc(C(F)(F)F)c1	0	-1	-1	4	93*	6
O=C(Nc1ccc(OCc2ccccc2)cc1)c1ccccc1	1	6	65*	10	78	6
SMILES	SUMO1-SIM PPI	NS3 helicase inh	UHRF1 binding	DNMT1 inh	Pemphigus Ab inh	MBD2 inh
CC(C)n1c(-c2ccccc2)nc(=S)c2c1CCCC2	/	2	2	/	/	1
Cc1ccc(S(=O)(=O)N(C)C[C@@H]2OCCCC[C@H](C)Oc3ccc(NC(=O)Nc4ccc(F)cc4)cc3C(=O)N([C@H](C)CO)C[C@H]2C)cc1	4	/	2	-19	/	-4
CN(C(=O)CCc1nnc(CCCCc2ccccc2)o1)C1CC(C)(C)NC(C)(C)C1	-2	-4	46*	0	97	7
CCCCN(CCCC)C(=S)NC(=O)C(C)(C)C	2	-1	-2	0	105	-2
NC(=O)C1CC(=O)N(c2ccc(OCc3c(Cl)cccc3Cl)cc2)C1 (stereo not drawn)	-3	1	23*	-1	91	5
CCN(CC)c1ccc(S(=O)(=O)N2CCOCC2)cc1NC(=O)CNCc1ccccc1	-4	15	1	-1	99	-4
COc1ccc(/C(C)=N/Nc2ccc(F)cc2F)c(O)c1	0	1	4	1	107	0
CC(C)Oc1ccc(C(=O)Nc2ccc(NC(=O)c3ccco3)c(Cl)c2)cc1	-3	7	1	-1	54*	1
Cn1c(-c2cccc(F)c2)nc2c1c(=O)[nH]c(=O)n2Cc1ccccc1	9	-2	-2	-1	97	1
COc1ccc(CCN2C(=O)COc3ccccc3C2C(=O)NCc2ccccc2)cc1OC (stereo not drawn)	-3	/	23*	/	/	2
CCCCCCc1cc2cc(C(=O)Nc3ccccc3OC)c(=O)oc2cc1O	2	-4	0	34	92	-5
COc1ccc(-c2coc3c(C)c4oc(=O)c(CCC(=O)O)c(C)c4cc23)cc1	24	-31	/	-1	116	/
C#CCOCCOCCOCCNc1nc(N2CCN(C(=O)CCCCCCCCCCNC(=O)[C@H]([C@@H](C)CC)n3cc(CCCCN=C(N)N)nn3)CC2)nc(N2CCN(C(=O)CCCCCCCCCCNC(=O)[C@H](CO)n3cc(CCCCCN)nn3)CC2)n1	47*	/	/	-81	124	/
